Only some compounds are listed: those with a hit (about 1.3% of all), similar ones and a draw of the others.
LEDGF integ inh = blocks HIV-1 LEDGF/p75-dependent DNA integration | inhibition, % at 3.7 µM | hit rate 0.64% among 370,000 | TR-FRET IN-LEDGF/p75 DNA integration, Eu/Cy5 | AID 743269;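 active means inhibition above the screen-wide mean plus 3 SD, cut at about 13% in these data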;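 further: signal is the Cy5 over europium emission ratio at 671 and 618 nm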
TDP2 inh = TDP2 (human) inhibition, absorbance primary screen; O95551; recombinant TDP2, T5PNP hydrolysis, p-nitrophenol absorbance 415 nm; inhibition, % at 12.8 µM; hit rate 0.34% among 370,000; AID 720702;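 active means inhibition above the mean of all tested compounds plus 3 SD, set per campaign, cut at about 25% in these data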
Target sequence (O95551 whole entry, looked up): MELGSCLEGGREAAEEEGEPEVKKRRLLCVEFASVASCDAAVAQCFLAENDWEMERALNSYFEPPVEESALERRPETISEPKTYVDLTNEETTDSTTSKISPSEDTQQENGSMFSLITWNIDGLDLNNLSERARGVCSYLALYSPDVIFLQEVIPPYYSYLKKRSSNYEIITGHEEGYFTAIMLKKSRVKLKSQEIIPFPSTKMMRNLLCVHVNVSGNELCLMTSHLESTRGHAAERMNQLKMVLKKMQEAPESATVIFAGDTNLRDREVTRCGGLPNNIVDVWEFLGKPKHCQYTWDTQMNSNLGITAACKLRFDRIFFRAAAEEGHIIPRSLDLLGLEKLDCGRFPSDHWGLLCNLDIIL
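System: recombinant human TDP2 / Amount: 120 nM TDP2 per well / Also added: 5 mM T5PNP chromogenic substrate / Doses: 12.8 µM single point, 1% DMSO / Incubation: 2 h at 37 °C / Detection: p-Nitrophenol epi absorbance / Evaluation: % inhibition relative to enzyme-containing and enzyme-free wells / Repeats: singlicate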
UCH37 inh = human UCH37 deubiquitinating enzyme inhibition; inhibition, % (concentration not given with the values); AID 588478; hit rate 0.33% among 330,000; purified proteasome/UCH37, Ub-AMC cleavage fluorescence;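 active means mean inhibition over replicate wells above about 20%, limit read from the data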
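Reagent: Ub-AMC substrate; assay system: Proteasome-associated human UCH37 deubiquitinase; controls: no-proteasome and no-compound wells; read-out: % inhibition of Ub-AMC cleavage fluorescence; timing: 30 min preincubation with enzyme, 25 min cleavage at room temperature; signal: AMC fluorescence from Ub-AMC cleavage, excitation 355 nm, emission 460 nm; buffer or medium: Tris-HCl pH 7.4 plus ovalbumin, ATP-MgCl2, DTT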
CASP6 VEID inh = caspase-6 (human) enzyme inhibition; purified caspase-6, Z-VEID-R110 cleavage fluorescence; inhibition, % at 12.5 µM; hit rate 0.53% among 350,000; AID 686996;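 active means mean inhibition across replicates at least about 35%, with every replicate also reaching that limit, limit read from the data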
NSD2 inh = NSD2 (human) methyltransferase inhibition; O96028; NSD2 peptide methylation, AlphaScreen, 120 min; inhibition, % at 12.5 µM; hit rate 0.54% among 310,000; in the data active means inhibition above about 50%
TDP2 confirm = confirmation of human TDP2 inhibitors; shares compounds with TDP2 inh; hit rate 22% among 1,100; inhibition, % at 12.8 µM; recombinant human TDP2, absorbance read-out; AID 743263; in the data active means inhibition above about 25%
IN multimer act = HIV-1 integrase multimerization activation, counter-screen; shares compounds with LEDGF integ inh; TR-FRET HIV-1 integrase multimerization, biochemical; activation, % at 7.7 µM; hit rate 17% among 2,000; AID 1053131; in the data active means activation above about 8.9%
TR-FRET interf = optically interferes with TR-FRET readout in LEDGF counter-screen. shares compounds with LEDGF integ inh. TR-FRET optical interference counterscreen, HIV-1 IN multimerization. inhibition, % at 7.7 µM. 2,000 tested, under 10 active;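 active means inhibition above the mean over all tested compounds plus 3 SD, which no compound reached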
IN-LEDGF confirm = LEDGF/p75-dependent HIV-1 integration inhibition, confirmation; hit rate 36% among 2,000; AID 1053136; TR-FRET LEDGF/p75-dependent HIV-1 integration, biochemical; inhibition, % at 3.7 µM; shares compounds with LEDGF integ inh; in the data active means inhibition above about 14%
AlphaScreen art = AlphaScreen assay artifact in NSD2 counter-screen | shares compounds with NSD2 inh | AlphaScreen artifact counterscreen, preloaded methylated H4 peptide | AC35, µM (doses to about 10 µM) | hit rate 9.4% among 1,500; call rule not given here
A number is an active result; i = inactive; nt = no result given.

SMILES	LEDGF integ inh	TDP2 inh	UCH37 inh	CASP6 VEID inh	NSD2 inh	TDP2 confirm	IN multimer act	TR-FRET interf	IN-LEDGF confirm	AlphaScreen art
Nc1ccc(N(CCO)CCO)cc1	24	46	i	i	117	i	12	i	28	i
CSc1ccc(/C=N\Nc2nncn2N)cc1	40	64	nt	i	i	i	i	i	i	nt
CC(CC(=O)Nc1cc(C)ccn1)=NNC(=O)c1cccc(F)c1	nt	nt	i	nt	nt	nt	nt	nt	nt	nt
O=C1C(=O)c2cccnc2-c2ncccc21	i	104	nt	61	145	89	nt	nt	nt	i
Cn1ccc2c(N3c4ccccc4CCc4ccccc43)cc3c(c21)C1CCC3C1 (configuration not stated)	i	i	nt	i	nt	nt	nt	nt	nt	nt
O=C(O)CN1C(=O)/C(=C/c2ccc(SCc3ccccc3)o2)SC1=S	i	26	i	52	54	i	nt	nt	nt	i
CCCS/C(N)=N/N=Cc1cc(C)ccc1O	nt	nt	i	nt	nt	nt	nt	nt	nt	nt
O=C(NC(=S)Nc1ccccc1N1CCCC1)c1ccco1	i	38	nt	i	74	29	nt	nt	nt	i
Cc1ccc(S(=O)(=O)/N=C2\C=C(Nc3cccc(C(=O)O)c3)C(=O)c3ccccc32)cc1	52	85	nt	99	172	77	i	i	64	i
O=S(=O)(Nc1ccc(O)c2ccccc12)c1ccc(F)cc1	27	47	i	i	nt	i	i	i	i	nt
CC(=NNC(=O)C1CC1c1ccccc1)c1ccc(C)s1 (configuration not stated)	nt	nt	i	nt	nt	nt	nt	nt	nt	nt
O=S(=O)(NN=Cc1ccc(Cl)cc1)c1ccc(Cc2ncc(C(F)(F)F)cc2Cl)s1	nt	nt	i	nt	nt	nt	nt	nt	nt	nt
Cc1c(C=NNC(=O)C(NC(=O)c2ccc3c(c2)OCO3)C(C)C)c2ccccc2n1C (configuration not stated)	nt	nt	i	nt	nt	nt	nt	nt	nt	nt
COC1=CC(=O)c2nc(Cl)ccc2C1=O	32	85	nt	100	127	78	i	i	58	i
C[n+]1ccccc1C=NO	nt	nt	i	nt	nt	nt	nt	nt	nt	nt
CCOC(=O)C1=CC[C@@H](c2cccc(C)c2)N(S(=O)(=O)c2ccc(C)cc2)[C@H]1C(=O)OCC	i	i	i	i	nt	nt	nt	nt	nt	nt
COc1cc(C=NNC(=O)c2ccc3c(c2)OCCO3)cc(Cl)c1O	nt	nt	i	nt	nt	nt	nt	nt	nt	nt
O=C1C(Cl)=C(NCCN2CCOCC2)C(=O)c2ccccc21	i	31	i	70	101	i	nt	nt	nt	i
Cc1nn(-c2ccccc2)c2c1C(c1ccncc1)C(C#N)=C(N)O2 (configuration not stated)	i	i	i	nt	i	nt	nt	nt	nt	nt
CC(NC1=CC(=O)c2cccnc2C1=O)C(O)c1ccccc1 (configuration not stated)	36	57	nt	100	114	71	i	i	66	i
Cc1ccc(-c2cc(C(=O)NN=C/C=C/c3ccco3)c3ccccc3n2)cc1C	nt	nt	i	nt	nt	nt	nt	nt	nt	nt
Cc1cnc(C2OCCO2)c2cccc(N)c12	i	30	nt	60	156	44	nt	nt	nt	i
CCOc1ccc2[nH]c3c(NCCOC)ncnc3c2c1	i	i	i	i	i	nt	nt	nt	nt	nt
COc1ccccc1C=NN=C(NN=Cc1ccccc1OC)NN=Cc1ccccc1OC	32	59	i	i	i	i	i	i	i	nt
CC(=O)Nc1ccc(-c2csc(NN=Cc3ccncc3)n2)cc1	nt	nt	i	nt	nt	nt	nt	nt	nt	nt
SMILES	LEDGF integ inh	TDP2 inh	UCH37 inh	CASP6 VEID inh	NSD2 inh	TDP2 confirm	IN multimer act	TR-FRET interf	IN-LEDGF confirm	AlphaScreen art
O=c1cc(CN2CCC(Cc3ccccc3)CC2)nc2sccn12	i	i	i	i	i	nt	nt	nt	nt	nt
COc1ccc2c(c1)Cc1sc(NC(C)=O)nc1-2	15	49	i	nt	95	29	i	i	27	i
COc1cc(OC)c(C=Nn2c(C)nnc2C)c(OC)c1	nt	nt	i	nt	nt	nt	nt	nt	nt	nt
COc1ccc(-n2[nH]c(C)cc2=O)cc1	19	71	i	nt	i	33	i	i	i	nt
COc1ccc(S(=O)(=O)N2CCOCC2)cc1NC(=O)CON=Cc1ccccc1OC(F)F	nt	nt	i	nt	nt	nt	nt	nt	nt	nt
O=C1c2cccc(Cl)c2C(=O)c2c1cccc2N1CCCC1	32	26	i	nt	74	i	i	i	i	1.1µM
